Measured values from ChEMBL document CHEMBL3351715, “Methylenedioxy flavonoids: assessment of cytotoxic and anti-cancer potential in human leukemia cells” (Eur J Med Chem, 2014).
Active and inactive are the calls of the source. The calls are words filed in the database; no cut-off is given here.

Tests used:
[1] = Cytotoxicity against human U937 cells assessed as cell viability at 10 uM after 72 hrs by trypan blue staining assay; details: U-937, 72 h
Jurkat [2] = experiment: Cytotoxicity against human Jurkat cells assessed as cell viability at 10 uM after 72 hrs by trypan blue staining assay
Jurkat [3] = experiment: Cytotoxicity against human Jurkat cells assessed as inhibition of cell proliferation after 72 hrs by trypan blue staining assay; type: functional, cell-based
How it was run: (§1)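 Trypan blue exclusion count of Jurkat, U937 or K562 cells (RPMI, 10% FCS, 37 °C, 5% CO2, 10 days' culture after thawing) exposed to compound from DMSO stock; controls received equal DMSO. Proliferation expressed relative to control; mean ± SD of three determinations, Student's t-test with p<0.05 taken as significant.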

Jurkat [4] = experiment: Cytotoxicity against human Jurkat cells assessed as inhibition of cell proliferation at 50 uM after 72 hrs by trypan blue staining assay; type: functional
How it was run: as §1

[5] = Cytotoxicity against human U937 cells assessed as inhibition of cell proliferation at 30 uM after 72 hrs by trypan blue staining assay; type: functional; details: U-937, 72 h
How it was run: as §1

K562 [6] = experiment: Cytotoxicity against human K562 cells assessed as inhibition of cell proliferation at 10 to 50 uM after 8 to 72 hrs by trypan blue staining assay; type: functional, cell-based
How it was run: as §1

Jurkat [7] = experiment: Cytotoxicity against human Jurkat cells assessed as reduction in cell viability after 24 to 72 hrs by CellTiter-Glo luminescent cell viability assay; type: functional, cell-based
How it was run: (§2)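 Leukemia cells in RPMI/10% FCS at 37 °C, 5% CO2 treated for 24, 48 or 72 h. Equal volume of CellTiter-Glo reagent added, 10 min in the dark at RT, ATP luminescence converted to viable cell number. Normalized to untreated control (%), etoposide as positive control; mean ± SD of three determinations; IC50 from concentration-response.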

K562 [8] = experiment: Cytotoxicity against human K562 cells assessed as reduction in cell viability after 24 to 72 hrs by CellTiter-Glo luminescent cell viability assay; type: functional, cell-based
How it was run: as §2

[9] = Cytotoxicity against human U937 cells assessed as reduction in cell viability at 10 to 50 uM after 48 hrs by CellTiter-Glo luminescent cell viability assay; type: functional, U-937
How it was run: as §2

[10] = Cytotoxicity against human U937 cells assessed as reduction in cell viability at 10 to 50 uM after 72 hrs by CellTiter-Glo luminescent cell viability assay; type: functional, U-937
How it was run: as §2

PBMC = experiment: Cytotoxicity against human PBMC assessed as reduction in cell viability at 10 to 50 after 24 to 72 hrs by CellTiter-Glo luminescent cell viability assay; type: cell-based
How it was run: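 PBMCs isolated from healthy donor buffy coats (blood diluted 1/3 in RPMI, Ficoll, 400 × g, 20 min), kept 24 h at 37 °C, 5% CO2, then treated 24–72 h. ATP read by CellTiter-Glo luminescence (10 min, dark, RT), normalized to untreated control (%); etoposide positive control; mean ± SD, n=3.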

U-937 = experiment: Cytotoxicity against human U937 cells assessed as inhibition of cell viability at 20 uM after 72 hrs by trypan blue staining assay; type: functional, cell-based
K562 [11] = experiment: Cytotoxicity against human K562 cells assessed as inhibition of cell proliferation at 20 uM after 72 hrs by trypan blue staining assay; type: functional, cell-based
How it was run: as §1

K562 [12] = experiment: Cytostatic effect against human K562 cells at >30 uM after 72 hrs by trypan blue staining assay; type: functional, cell-based
How it was run: as §1

Jurkat [13] = experiment: Cytotoxicity against human Jurkat cells assessed as reduction in cell viability after 72 hrs by CellTiter-Glo luminescent cell viability assay; type: functional, cell-based
How it was run: as §2

[14] = Cytotoxicity against human U937 cells assessed as reduction in cell viability after 72 hrs by CellTiter-Glo luminescent cell viability assay; type: functional, cell-based; details: U-937, 72 h
How it was run: as §2

K562 [15] = experiment: Cytotoxicity against human K562 cells assessed as reduction in cell viability after 72 hrs by CellTiter-Glo luminescent cell viability assay; type: functional, cell-based; details: K562, 72 h
How it was run: as §2

Jurkat [16] = experiment: Induction of apoptosis in human Jurkat cells assessed as caspase-3 cleavage at 20 uM after 48 hrs Western blotting method; type: functional, cell-based
How it was run: (§3)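 Jurkat cells (10⁷ per sample) treated up to 48 h, lysed on ice in hypertonic detergent buffer with protease inhibitors, cleared at 15,000 × g, 15 min, 4 °C. Separated by 10% SDS-PAGE, transferred to nitrocellulose, probed with anti-caspase 3 or anti-caspase 7 (1/1000) and HRP secondary; β-actin loading control.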

Jurkat [17] = experiment: Induction of apoptosis in human Jurkat cells assessed as caspase-7 cleavage at 20 uM after 48 hrs Western blotting method; type: functional, cell-based
How it was run: as §3

Compound | viability at 10 µM [1] [%] | viability at 10 µM (Jurkat [2]) [%] | also measured
COc1ccc(-c2cc(=O)c3ccc4c(c3o2)OCO4)cc1 | 76.5 | 81.2 | 
COc1ccccc1C1CC(=O)c2ccc3c(c2O1)OCO3 (configuration not stated) | 74 | 83.2 | 
COc1cc(/C=C/C(=O)c2ccc3c(c2O)OCO3)cc(OC)c1OC | 64.4 | 56.1 | inhibition (Jurkat [3]): Dose-dependent effect; inhibition at 50 µM (Jurkat [4]): 70%; inhibition at 30 µM [5]: 41%; inhibition (K562 [6]): inactive; inhibition (Jurkat [7]): Dose-dependent effect; inhibition (K562 [8]): inactive; inhibition (INH) [9]: 35%; inhibition (INH) [10]: 20%; Activity (PBMC): Non-toxic
COc1cc(-c2cc(=O)c3ccc4c(c3o2)OCO4)cc(OC)c1OC | 90.5 | 76 | 
COc1ccc(/C=C/C(=O)c2ccc3c(c2O)OCO3)cc1OC | 69.3 | 77.5 | 
COc1ccccc1-c1cc(=O)c2ccc3c(c2o1)OCO3 | 82.7 | 91.6 | 
COc1ccc(-c2cc(=O)c3ccc4c(c3o2)OCO4)cc1OC | 82.5 | 87.9 | 
COc1ccccc1/C=C/C(=O)c1ccc2c(c1O)OCO2 | 55.4 | 59 | inhibition (U-937): Active; inhibition (K562 [11]): Active; Activity (K562 [12]): Active; IC50 (Jurkat [13]): 13.7 µM; IC50 [14]: 11.4 µM; IC50 (K562 [15]): 42.3 µM; Activity (PBMC): Non-toxic; Activity (Jurkat [16]): Active; Activity (Jurkat [17]): Active
COc1ccc(/C=C/C(=O)c2ccc3c(c2O)OCO3)cc1 | 80.9 | 80.6 | 
COc1cc(C2CC(=O)c3ccc4c(c3O2)OCO4)cc(OC)c1OC (configuration not stated) | 68.3 | 69.7 | 
COc1ccc(C2CC(=O)c3ccc4c(c3O2)OCO4)cc1OC (configuration not stated) | 80.4 | 74.9 | 
COc1ccc(C2CC(=O)c3ccc4c(c3O2)OCO4)cc1 (configuration not stated) | 81.7 | 88.2 | 
